Test results as given in ChEMBL document CHEMBL1156631 (J Med Chem, 2008).
≈ marks a conversion by molar mass, not a printed value.

Tests used:
Cannabinoid receptor 1 [1] = target: T1, Cannabinoid receptor 1 (Homo sapiens, UniProt P21554); assay: Agonist activity at human recombinant CB1 receptor expressed in CHO-K1 cells assessed as inhibition of forskolin-stimulated intracellular cAMP level; type: functional, cell-based
Outline: (§1)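 CHO-K1 cells stably expressing human or rat CB1 or CB2 were used. Compounds were diluted from DMSO into HBSS/HEPES/BSA buffer containing 60 µM forskolin, then combined with 5000 cells/well plus Alexa647 anti-cAMP antibody, 1 h at room temperature. A biotinylated-cAMP detection mix was added for another 1 h.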

Cannabinoid receptor 1 [2] = target: T1, Cannabinoid receptor 1; assay: Agonist activity at human recombinant CB1 receptor expressed in Sf9 cells by GTP-europium binding assay relative to CP-55940
Outline: (§2)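 Membranes were from Sf9 insect cells cotransfected with CB1 or CB2 plus Gαi3 (Bmax 1.7 pmol/mL). Compound (0.01 nM–10 µM, 1% DMSO final) was added to buffer with Hepes, BSA, 10 mM MgCl2, 150 mM NaCl, 5 µM GDP, 10 nM GTP-europium, saponin and membranes (CB1 4.5 µg/well, CB2 14 µg/well). Incubation was 45 min at room temperature, then filtration and washing, with fluorescence read at 615 nm. 100% efficacy was set by 3 µM reference agonist.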

[3] = Metabolic stability in rat liver microsomes; type: ADME, Microsome; settings: read-out: Stability
Cannabinoid receptor 2 [4] = target: T2, Cannabinoid receptor 2 (Homo sapiens, UniProt P34972); assay: Agonist activity at human recombinant CB2 receptor expressed in Sf9 cells by GTP-europium binding assay relative to CP-55940; outline: as §2
[5] = target: Cannabinoid receptor 1 (Rattus norvegicus) (UniProt P20272); assay: Agonist activity at rat recombinant CB1 receptor expressed in CHO-K1 cells assessed as inhibition of forskolin-stimulated intracellular cAMP level relative to CP-55940; type: functional, cell-based
Outline: as §1, with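 “h. Emission at 665 nm gave concentration-response curves and EC50; Emax is expressed as a percentage of the reference agonist maximum.” for “h.”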

Cannabinoid receptor 1 [6] = target: Cannabinoid receptor 1 (Rattus norvegicus, UniProt P20272); assay: Agonist activity at rat recombinant CB1 receptor expressed in CHO-K1 cells assessed as inhibition of forskolin-stimulated intracellular cAMP level; type: functional, cell-based; outline: as §1
[7] = target: T3, Cannabinoid receptor 2 (Rattus norvegicus) (UniProt Q9QZN9); assay: Agonist activity at rat recombinant CB2 receptor expressed in CHO-K1 cells assessed as inhibition of forskolin-stimulated intracellular cAMP level relative to CP-55940; type: functional, cell-based
T3 sequence (whole entry): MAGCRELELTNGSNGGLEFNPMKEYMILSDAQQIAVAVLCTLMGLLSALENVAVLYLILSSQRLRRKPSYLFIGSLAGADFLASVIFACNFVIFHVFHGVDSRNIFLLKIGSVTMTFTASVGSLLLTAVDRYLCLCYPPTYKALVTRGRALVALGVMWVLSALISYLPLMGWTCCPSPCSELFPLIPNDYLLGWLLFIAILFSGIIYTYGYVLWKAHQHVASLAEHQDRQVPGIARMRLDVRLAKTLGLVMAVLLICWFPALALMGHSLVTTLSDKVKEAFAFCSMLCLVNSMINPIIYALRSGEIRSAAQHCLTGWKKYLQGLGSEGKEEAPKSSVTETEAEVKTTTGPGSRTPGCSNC
Outline: as §1, with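 “h. Emission at 665 nm gave concentration-response curves and EC50; Emax is expressed as a percentage of the reference agonist maximum.” for “h.”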

Cannabinoid receptor 1 [8] = target: T1, Cannabinoid receptor 1; assay: Agonist activity at human recombinant CB1 receptor expressed in CHO-K1 cells assessed as inhibition of forskolin-stimulated intracellular cAMP level relative to CP-55940; type: functional, cell-based
Outline: as §1, with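 “h. Emission at 665 nm gave concentration-response curves and EC50; Emax is expressed as a percentage of the reference agonist maximum.” for “h.”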

[9] = Metabolic stability in human liver microsomes; type: ADME, Microsome; settings: read-out: Stability
Cannabinoid receptor 2 [10] = target: T2, Cannabinoid receptor 2; assay: Agonist activity at human recombinant CB2 receptor expressed in CHO-K1 cells assessed as inhibition of forskolin-stimulated intracellular cAMP level; type: functional, cell-based; outline: as §1
Cannabinoid receptor 1 [11] = target: T1, Cannabinoid receptor 1; assay: Agonist activity at human CB1 receptor expressed in Sf9 cells by GTP-europium binding assay
Outline: as §2, with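 “µg/well).” for “µg/well). Incubation was 45 min at room temperature, then filtration and washing, with fluorescence read at 615 nm.”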

Cannabinoid receptor 2 [12] = target: T2, Cannabinoid receptor 2; assay: Agonist activity at human recombinant CB2 receptor expressed in Sf9 cells by GTP-europium binding assay
Outline: as §2, with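 “µg/well).” for “µg/well). Incubation was 45 min at room temperature, then filtration and washing, with fluorescence read at 615 nm.”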

Cannabinoid receptor 2 [13] = target: T4, Cannabinoid receptor 2 (Rattus norvegicus, UniProt Q9QZN9); assay: Agonist activity at rat recombinant CB2 receptor expressed in CHO-K1 cells assessed as inhibition of forskolin-stimulated intracellular cAMP level; type: functional, cell-based
T4 sequence (Q9QZN9 whole entry): T3 sequence (whole entry)
Outline: as §1, with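 “h. Emission at 665 nm gave concentration-response curves and EC50; Emax is expressed as a percentage of the reference agonist maximum.” for “h.”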

Cannabinoid receptor 2 [14] = target: T2, Cannabinoid receptor 2; assay: Agonist activity at human recombinant CB2 receptor expressed in CHO-K1 cells assessed as inhibition of forskolin-stimulated intracellular cAMP level relative to CP-55940; type: functional, cell-based
Outline: as §1, with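 “h. Emission at 665 nm gave concentration-response curves and EC50; Emax is expressed as a percentage of the reference agonist maximum.” for “h.”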

[15] = Solubility in simulated intestinal fluid; type: physicochemical; settings: read-out: Stability
Rattus norvegicus [16] = assay: Oral bioavailability in rat; type: ADME, organism-based; settings: in vivo
[17] = Half life in rat at 10 mg/kg, po; type: ADME, organism-based; parameters: dose 10 mg/kg, route oral; settings: in vivo
Rattus norvegicus [18] = assay: (§3) AUC in rat at 10 mg/kg, po; type: ADME, organism-based, Plasma; parameters: dose 10 mg/kg, route oral; settings: in vivo
Rattus norvegicus [19] = assay: Clearance in rat at 0.5 mg/kg, iv; type: ADME, organism-based; parameters: dose 0.5 mg/kg, route intravenous; settings: in vivo
Rattus norvegicus [20] = assay: (§4) Oral bioavailability in rat at 10 mg/kg; type: ADME, organism-based; settings: in vivo
[21] = Cmax in rat at 10 mg/kg, po; type: ADME, organism-based; parameters: dose 10 mg/kg, route oral; settings: in vivo
[22] = as §3; type: ADME, organism-based, Plasma; parameters: dose 10 mg/kg, route oral; settings: plasma
[23] = as §4; type: ADME, organism-based; settings: in vivo
Cannabinoid receptor 2 [24] = target: T2, Cannabinoid receptor 2; assay: Binding affinity to CB2 receptor
Cannabinoid receptor 1 [25] = target: T1, Cannabinoid receptor 1; assay: Binding affinity to CB1 receptor

T2 sequence (P34972 whole entry): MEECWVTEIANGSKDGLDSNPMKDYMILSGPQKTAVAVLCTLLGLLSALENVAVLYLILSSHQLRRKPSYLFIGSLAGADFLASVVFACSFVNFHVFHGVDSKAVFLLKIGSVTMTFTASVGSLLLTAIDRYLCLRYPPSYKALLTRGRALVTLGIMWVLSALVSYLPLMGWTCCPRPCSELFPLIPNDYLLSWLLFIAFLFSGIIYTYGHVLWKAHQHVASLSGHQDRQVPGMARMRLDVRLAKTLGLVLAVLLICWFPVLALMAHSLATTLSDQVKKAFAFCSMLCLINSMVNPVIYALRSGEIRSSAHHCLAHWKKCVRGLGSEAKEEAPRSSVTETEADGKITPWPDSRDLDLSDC
T1 sequence (P21554 whole entry): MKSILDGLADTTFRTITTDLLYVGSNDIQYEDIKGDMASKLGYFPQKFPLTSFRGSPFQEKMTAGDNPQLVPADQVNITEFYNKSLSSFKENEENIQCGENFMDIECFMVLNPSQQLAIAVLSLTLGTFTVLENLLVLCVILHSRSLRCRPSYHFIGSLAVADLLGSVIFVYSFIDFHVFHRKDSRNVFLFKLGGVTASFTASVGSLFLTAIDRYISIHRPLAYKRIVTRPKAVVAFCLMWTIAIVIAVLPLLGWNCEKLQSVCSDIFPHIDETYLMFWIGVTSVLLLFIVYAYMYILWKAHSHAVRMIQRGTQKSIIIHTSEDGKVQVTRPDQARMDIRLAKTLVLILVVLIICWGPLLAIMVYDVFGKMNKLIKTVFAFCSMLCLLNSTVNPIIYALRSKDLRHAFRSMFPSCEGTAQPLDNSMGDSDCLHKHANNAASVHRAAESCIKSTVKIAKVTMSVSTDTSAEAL
Cannabinoid receptor 1 (Rattus norvegicus), sequence (P20272 whole entry): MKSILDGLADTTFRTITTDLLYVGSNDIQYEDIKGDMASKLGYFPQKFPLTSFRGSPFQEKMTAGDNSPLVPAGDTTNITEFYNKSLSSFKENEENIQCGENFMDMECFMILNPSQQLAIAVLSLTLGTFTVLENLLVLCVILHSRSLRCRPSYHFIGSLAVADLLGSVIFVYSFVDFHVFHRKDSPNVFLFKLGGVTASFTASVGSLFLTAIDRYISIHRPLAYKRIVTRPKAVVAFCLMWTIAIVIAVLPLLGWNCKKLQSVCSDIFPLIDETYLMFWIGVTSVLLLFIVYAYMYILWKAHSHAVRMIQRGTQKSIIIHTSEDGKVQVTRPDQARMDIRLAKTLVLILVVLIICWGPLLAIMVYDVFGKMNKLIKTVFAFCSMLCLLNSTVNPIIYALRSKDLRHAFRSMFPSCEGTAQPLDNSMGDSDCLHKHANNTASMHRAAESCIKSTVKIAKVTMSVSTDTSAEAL
Cannabinoid receptor 1 (Rattus norvegicus, UniProt P20272), sequence (P20272 whole entry): as above

Row | Structure (SMILES) | EC50 (Cannabinoid receptor 1 [1]) [nM] | Emax (Cannabinoid receptor 1 [2]) [%] | microsomal CLint [3] [µL/min/mg] | Emax (Cannabinoid receptor 2 [4]) [%] | Emax [5] [%] | EC50 (Cannabinoid receptor 1 [6]) [nM] | Emax [7] [%] | Emax (Cannabinoid receptor 1 [8]) [%] | microsomal CLint [9] [µL/min/mg] | EC50 (Cannabinoid receptor 2 [10]) [nM] | EC50 (Cannabinoid receptor 1 [11]) [nM] | EC50 (Cannabinoid receptor 2 [12]) [nM] | EC50 (Cannabinoid receptor 2 [13]) [nM] | Emax (Cannabinoid receptor 2 [14]) [%] | solubility [15] [µg/mL] | half-life [17] [h] | Cmax [21] [ng/mL] | other results
1 | O=C(CCc1nc(-c2ccc(F)cc2Cl)no1)Nc1nnc(N2CCCCC2)s1 | > 1000 | 47 | < 100 | 98 | 87 | 220 | 98 | 38 | < 100 | 0.8 | 211 | 1.2 | 1.1 | 98 |  |  |  | 
2 | Fc1ccc(-c2noc(CCCNc3cnc4ccc(OC(F)(F)F)cc4c3)n2)c(Cl)c1 | 850 | 81 |  | 110 | 120 | 130 | 130 | 78 |  | 2.3 | 1100 | 0.015 | 1.3 | 110 | 49 (≈ 105 µM) |  |  | 
3 | O=C(CCc1nc(-c2ccc(F)cc2Cl)no1)Nc1cnc2ncc(Cl)cc2c1 | > 1000 | 43 | < 100 | 110 | 100 | 220 | 100 | 30 | < 100 | 0.6 | 2300 | 3.3 | 0.4 | 97 |  |  |  | 
4 | CCn1c2ccccc2c2cc(NC(=O)CCc3nc(-c4ccccc4F)no3)ccc21 | > 1000 |  | 198 | 100 |  | > 1000 | 91 |  | 274 |  | > 10000 |  | 33 | 93 | 2 (≈ 4.67 µM) | 1.6 | 100 | F (Rattus norvegicus [16]): 13%; AUC (Rattus norvegicus [18]): 460 ng·h/mL; CL (Rattus norvegicus [19]): 20 mL/min/kg; F (Rattus norvegicus [20]): 13%
5 | Fc1ccc(-c2noc(CCCNc3cnc4ccc(Cl)cc4c3)n2)c(Cl)c1 | 560 | 51 |  | 110 | 85 | 77 | 90 | 88 |  | 2.2 | 220 | 1.7 | 1.3 | 94 | 87 (≈ 208 µM) | 5.1 | 8400 | AUC [22]: 43000 ng·h/mL; bioavailability [23]: < 100%
6 | O=C(CCc1nc(-c2ccc(F)cc2Cl)no1)Nc1ccc(C(F)(F)F)cc1Cl |  |  |  | 41 |  |  |  |  |  |  | > 10000 | 370 |  |  |  | 1.6 | 100 | AUC [22]: 460 ng·h/mL; bioavailability [23]: 13%
7 | O=C(CCc1nc(-c2ccc(F)cc2Cl)no1)Nc1cnc2ccc(Cl)cc2c1 | 710 | 82 | < 100 | 110 | 99 | 130 | 97 | 57 | < 100 | 0.5 | 0.9 | 1400 | 11 | 99 |  |  |  | 
8 | O=C(CCc1nc(-c2ccc(F)cc2Cl)no1)Nc1nc2ccc(OC(F)(F)F)cc2s1 | > 1000 | 36 | < 100 | 120 | 21 | > 1000 | 98 | 36 | < 100 | 6.5 | 1900 | 3 | 6.9 | 99 |  |  |  | 
9 | N#Cc1cc(NC(=O)CCc2nc(-c3ccc(F)cc3Cl)no2)cnc1OCC(F)(F)F | > 1000 |  |  | 110 |  | > 1000 | 100 |  |  | 31 | > 10000 | 14 | 3.1 | 97 | 24 (≈ 51.1 µM) | 3.1 | 3400 | AUC [22]: 21000 ng·h/mL; bioavailability [23]: 36%
10 | Cc1ccc2c(=O)c(C(=O)NC3CCCCC3)cn(Cc3ccc(F)cc3)c2n1 |  |  |  |  |  |  |  |  |  |  |  |  |  |  |  |  |  | Ki (Cannabinoid receptor 2 [24]): 5.5 nM; Ki (Cannabinoid receptor 1 [25]): 15 nM
11 | CC(C)(C)c1ncc(OCCCc2nc(-c3ccc(F)cc3Cl)no2)cn1 | 1500 | 99 |  | 110 | 86 | 540 | 100 | 63 |  | 24 | 610 | 4.9 | 16 | 91 |  |  |  | 
